# Source: PubChem (several laboratories)
# Only some compounds are listed: those with a hit (about 12% of all), similar ones and a draw of the others.
# WT yeast gro inh = growth inhibition of WT strain, primary screen, mitochondrial fusion inhibitor project, WT and mutant strains, chemical genetic | mitochondrial fusion phenotypic screen | inhibition, % at 10 µM | 2.1% of 190,000 active | AID 1362, 2008; in the data active = inhibition above about 58%; tested in S. cerevisiae
# L major viab = Leishmania major promastigote growth inhibition, primary screen; Leishmania major promastigotes, resazurin fluorescence viability; inhibition, % at 10 µM; 9% of 200,000 active; in the data active = inhibition above about 50%;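 note: promastigotes grown with compound for 44 hours at 28 °C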
# Diaph act CS = compounds boosting diaphorase resazurin reduction – biochemical, uHTS, resorufin fluorescence, counter-screen for diaphorase-coupled primary assays, primary screen; Diaphorase/resazurin coupled assay, 16 min; active compounds read high; 1 = vehicle wells, 0 = NADH-free wells; activation factor at 20 µM; 0.005% of 190,000 active; AID 1229, 2008;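 active = diaphorase activity raised at least twofold by the compound at 20 µM; inactive = activation factor below 2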
#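 Assay system: bacterial diaphorase enzyme (C. kluyveri) / Input: enzyme 0.07 U/mL final / Medium: 50 mM HEPES pH 7.4 with 4.542 mM MgCl2, 0.005% Tween 20 / Doses: single compound dose of 20 µM, 1% DMSO final / Incubation: 16 min enzyme reaction, ambient temperature / Signal: fluorescence, excitation 544 nm and emission 590 nm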
# Diaph inh CS = diaphorase inhibitors and chemical oxidizers, primary screen, counter-screen for diaphorase-coupled primary assays, biochemical, uHTS, resorufin fluorescence; diaphorase resazurin-to-resorufin fluorescence, NADH, 16 min; bacterial (C. kluyveri) enzyme, not human; inhibition, % at 20 µM; 0.69% of 190,000 active; AID 1217, 2008;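 active = primary screen inhibition at 20 µM above a set limit, cut at about 50% in these data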;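 note: plate controls were DMSO with full reaction for no effect and wells lacking NADH for full effect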
#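 Test system: bacterial diaphorase enzyme (C. kluyveri); Quantity: 0.14 U/mL diaphorase, enzyme working solution; Times: reaction incubation of 16 min at room temperature; Measured by: fluorescence of resorufin formed from resazurin, Ex 544/Em 590 nm; Benchmarks: positive control minus NADH, DMSO neutral control.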
# Cl transport mod = KCC2 cotransporter modulators, thallium flux, primary screen, cell-based, HEK293 KCC2, FluoZin-2 fluorescence, MLSMR. 2.2% of 190,000 active. Solute carrier family 12 member 5 (Homo sapiens), Q9H2X9. KCC2 cells, thallium flux FluoZin-2 fluorescence. B-score of Tl+ flux slope (higher = more flux/activation; lower = inhibition) at 10 µM. AID 1456, 2008;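 active = thallium flux slope and its plate-corrected score both differing from the plate sample mean at a set confidence after two filtering rounds, in either direction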;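 note: slope of fluorescence scaled to starting intensity during 10 to 20 s after thallium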
# ROMK primary = ROMK potassium channel modulators, primary screen, cell-based, thallium flux, MLSMR library; ATP-sensitive inward rectifier potassium channel 1 (Homo sapiens), P48048; Tet-inducible ROMK, thallium flux fluorescence; actives lie on both sides; B-score at 10 µM; 2% of 130,000 active;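 active = signal ratio slope over the read window, or its plate-corrected B-score, at least 3 SD from the plate mean, either direction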;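 note: B-score of the F/F0 ratio slope over 7 to 12 s after thallium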
# Target sequence (P48048 whole entry, looked up): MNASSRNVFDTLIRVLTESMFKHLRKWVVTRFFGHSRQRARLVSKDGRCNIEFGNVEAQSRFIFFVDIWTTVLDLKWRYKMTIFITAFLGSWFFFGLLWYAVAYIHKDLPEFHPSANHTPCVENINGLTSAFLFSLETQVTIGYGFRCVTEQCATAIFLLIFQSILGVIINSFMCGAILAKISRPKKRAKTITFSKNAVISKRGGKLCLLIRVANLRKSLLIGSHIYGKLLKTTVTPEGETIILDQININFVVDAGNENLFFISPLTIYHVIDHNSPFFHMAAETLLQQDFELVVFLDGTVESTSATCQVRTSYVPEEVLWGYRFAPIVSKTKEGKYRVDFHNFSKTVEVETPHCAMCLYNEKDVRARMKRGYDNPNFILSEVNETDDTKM
# * = called active by the depositor; i = inactive; . = no result given.
SMILES,WT yeast gro inh,L major viab,Diaph act CS,Diaph inh CS,Cl transport mod,ROMK primary
Cc1cccc2c1[nH]c1nc(N/N=C\c3ccco3)nnc12,-0.3,61.0*,0.9,7.9,0.143,.
CCOC(=O)C(C(=O)Nc1nccs1)C1CCCCC1 (stereo not drawn),-11.5,51.8*,0.9,11.9,0.0147,.
O=S1(=O)C=C(Sc2nc3cc(Cl)ccc3o2)c2ccccc21,-0.7,79.9*,1,0.1,-0.221,.
CC(C)Oc1ccccc1C1CC(=O)Nc2cc3c(cc21)OCCO3 (stereo not drawn),17.8,18.1,0.9,13.6,5.41,.
Cc1cccc(N2C(=O)CS/C2=N\NC(=O)c2ccc(Cl)cc2)c1C,-1.2,1.2,0.9,9.1,2.96*,0.11
Cc1ccc(NC(=O)c2ccc(NCCN)c([N+](=O)[O-])c2)cc1Cl,-7.7,100.4*,1.2,-21.2,-1.15,-2.25
C=CCn1c(SCC(=O)NC2CCS(=O)(=O)C2)nnc1-c1cc2c(s1)CCC(CC)C2 (stereo not drawn),-9.3,-0.7,0.9,11.4,-0.728,.
c1ccc(Cn2nnc3c(N4CCN(Cc5ccc6c(c5)OCO6)CC4)ncnc32)cc1,48.0,-14.8,0.8,24.8,0.592,.
O=C1/C(=C/c2ccncc2)CCc2ccccc21,.,.,.,.,-1.05,-1.68
O=[N+]([O-])c1cc(S(=O)(=O)Nc2cccc(Cl)c2)ccc1N/N=C/c1ccc(N2CCOCC2)cc1,.,.,.,.,-1.05,.
Cc1ccc(Sc2c(C)nn(C(=O)C3CC3)c2C)cc1,84.6*,-1.7,1,1.2,-0.00533,.
CCOC(=O)CSc1nc2sc(C)c(C)c2c(=O)n1N,6.5,3.8,0.9,10.7,-0.235,0.981
COc1ccccc1N1CCN(C(=O)Cn2nc3n(C)c4ccccc4n3c(=O)c2=O)CC1,-13.8,-5.3,.,.,.,0.102
CCn1c(SCC(=O)Nc2ccc3c(c2)c2ccccc2n3CC)nnc1-c1cnccn1,22.4,98.7*,1,1.8,-0.118,.
O=C(O)c1cn(Cc2ccccn2)c(=O)c2ccccc12,-5.5,-6.7,1,-4.4,0.358,0.0425
CCOC(=O)C(=NCCCN(C)C)NNc1ccc(Br)cc1,24.9,66.7*,0.9,5.8,-0.58,.
O=C(N/N=C/c1cccnc1)c1cc2c(ccc3ccccc32)o1,0.6,38.6,0.9,9.9,.,-0.505
CCOC(=O)c1ccc2c(c1)nc(SCc1cn3ccsc3n1)n2CC,28.4,99.3*,1,-4.5,.,.
Cc1nnc(SCC(=O)Nc2ccccc2NC(=O)CSc2nnc(C)s2)s1,4.2,-5.5,0.9,8.3,0.412,.
CSc1ccc(CNC2CC2)cc1,29.9,-2.5,0.6,36.8,.,.
CC(=O)Nc1ccc(S(=O)(=O)N2CCc3ccccc3C2)cc1,1.9,-7.1,0.9,12.1,-0.15,.
CCCCNC(=S)N=Nc1c(O)n(Cc2ccccc2)c2ccccc12,17.8,8.9,0.9,9.0,8.82*,.
CCc1ccc(-n2cc(-c3ccc(F)cc3)[n+]3c2SCCC3)cc1,10.6,100.5*,0.9,11.8,1.05,-0.397
CCOC(=O)CSc1nnc(-c2c[nH]c3ccccc23)n1CC,-16.5,-7.1,1.1,-5.2,.,.
O=C(NC(c1ccc(Cl)cc1)c1cc(Cl)c2cccnc2c1O)c1cccnc1 (stereo not drawn),-0.3,99.0*,0.9,9.3,1.01,1.24
SMILES,WT yeast gro inh,L major viab,Diaph act CS,Diaph inh CS,Cl transport mod,ROMK primary
CSc1nc(SCC(=O)NC(c2ccccc2)c2ccccc2)c2c3c(sc2n1)CN(C)CC3,22.2,71.1*,1.1,-12.6,1.28,.
Cc1ccc2nc(-c3ccccc3Cl)cc(C(=O)Nc3cc(C)on3)c2c1,7.8,55.1*,0.9,12.6,-0.669,.
O=C(Nc1ccsc1C(=O)NC1CCCCC1)c1ccc(F)cc1,25.6,-2.7,0.9,8.5,1.15,.
O=[N+]([O-])c1ccc(Oc2ccc(S(=O)(=O)Nc3ccccc3)cc2)cc1,41.8,65.6*,0.8,16.9,-0.279,.
CCCCNC(=O)CSc1nc(COc2ccccc2)nc2ccccc12,7.9,11.6,0.7,26.1,-1.23,-0.896
Cc1cc(C)c(S(C)(=O)=O)c(N(C)N)n1,-10.6,0.3,1,2.3,1.17,0.449
OCc1cn(-c2ccc(Cl)cc2)nn1,10.1,-6.4,1,1.9,0.182,0.571
COc1ccc(-c2[nH]n(-c3ccc([N+](=O)[O-])cc3)c(=O)c2C=NCc2ccncc2)cc1,18.3,98.6*,1,-0.9,1.22,.
CCS(=O)(=O)N1CCN(c2ccc(C(=O)NC3C4CC5CC(C4)CC3C5)cc2[N+](=O)[O-])CC1 (stereo not drawn),-4.2,51.8*,0.7,27.6,0.00801,.
CCOC(=O)/C=C1\Nc2ccccc2OC1=O,48.9,64.1*,0.8,17.2,-1.64,.
COc1ccccc1CN1CCNC(=O)C1CC(=O)N(C)Cc1ccon1 (stereo not drawn),0.6,-1.9,0.9,10.5,1.23,1.44
CCCCCCCCNC(=O)CCNC(=O)c1ccc(C(C)(C)C)cc1,47.9,-0.3,0.8,20.3,0.0232,-0.109
CCOC(=O)N1CCN(CCC(=O)Nc2cccc(Br)c2)CC1,-6.0,88.7*,1,-2.5,0.516,0.73
Nc1ncnc(Nc2ccc(S(N)(=O)=O)cc2)n1,.,.,.,.,1.35,.
N/C(=N\OC(=O)CN1C(=O)c2ccccc2C1=O)c1ccc(Br)cc1,18.7,0.1,1,0.4,0.928,0.264
COc1ccc2c(c1)SCC/C2=C\CN1C(=O)CCC1=O,15.6,11.5,1,3.9,1.04,-0.194
CCC(C)C(=O)Nc1ccc(OC)cc1[N+](=O)[O-] (stereo not drawn),1.0,53.4*,0.9,9.0,-0.0253,-0.0572
COc1ccc(C(NC(=O)C2CCCCC2)c2c(O)ccc3ccccc23)cc1 (stereo not drawn),20.1,99.8*,0.8,22.3,0.0331,0.425
NC(=O)CSc1nnc(-c2cc3ccccc3o2)n1Cc1ccccc1,-0.6,-3.8,0.9,6.7,0.271,.
CCN1CCN(c2cc3c(nn2)Oc2ccccc2N3C)CC1,36.3,14.5,0.9,10.1,-1.94,-0.141
CCOc1ccc(Nc2nc(NCC3CCCO3)c3ccccc3n2)cc1 (stereo not drawn),57.3,100.7*,1.1,-15.0,.,-2.67
CCOC(=O)C1(Cc2ccccc2)CCN(Cc2cnn(-c3ccccc3)c2)CC1,7.7,28.0,0.9,6.7,-0.206,.
